Measured values collected from several papers.
Protocols differ between the studies behind these lines.
rep main protease: Replicase polyprotein 1ab, main protease (rep, Severe acute respiratory syndrome coronavirus 2, UniProt P0DTD1)
ADRA1A: Alpha-1A adrenergic receptor (ADRA1A, Homo sapiens, UniProt P35348)
MAL12: Alpha-glucosidase MAL12 (MAL12, Saccharomyces cerevisiae S288c, UniProt P53341)

For `COc1ccc(-c2cc(=O)c3c(O)cc(OC)cc3o2)cc1`, the inhibition was 3.99% (rep main protease; enzyme activity, inhibitor; 10 µM).
For `CCOC(=O)Cc1c2c3c(cc(OC)c(OC)c3c3cc(OC)c(OC)cc13)CCN2C`, the inhibition was 13% (ADRA1A; ligand displacement, radioligand; 10 µM).
`CC(C)CC(=O)OC[C@H]1O[C@@](C#N)(c2ccc3c(N)ncnn23)[C@H](O)[C@@H]1O` gave an inhibition of 3% (Histamine H2 receptor (HRH2, Homo sapiens, UniProt P25021); cell-free assay; 20 µM).
`COc1cc2c(cc1OC)-c1c(OC)c(OC)cc3c1[C@H](C2)N(C)CC3` (racemic) gave an inhibition of 69% (ADRA1A; ligand displacement, radioligand; 10 µM).
`O=C(O)c1cc(O)c(O)c(O)c1` has a kinact/KI of 205 M⁻¹ s⁻¹ (rep main protease; enzyme activity, inhibitor).
`c1cncc([C@@H]2CCCN2)c1` has an inhibition of -8.12% (ADRA1A; ligand displacement; 50 µM).
For `COc1cc(O)c2c(c1)O[C@H](c1ccccc1)CC2=O`, the inhibition was 7.82% (rep main protease; enzyme activity, inhibitor; 100 µM).
`CN1C(=S)N(c2ccccc2)C(=O)/C1=C1/C(=O)N(C)c2ccc(Cl)cc21` gave an inhibition of 11.9% (MAL12; enzyme activity, inhibitor, absorbance; 25 µM).
For `O=C(O[C@@H]1Cc2c(O)cc(O)cc2O[C@@H]1c1ccc(O)c(O)c1)c1cc(O)c(O)c(O)c1`, the kinact was 1.83e-05 s⁻¹ (rep main protease; enzyme activity, inhibitor).
For `COc1cc2cc3c4c(cc(OC)c(OC)c4c2cc1OC)CCN3C`, the inhibition was 19% (ADRA1A; ligand displacement, radioligand; 10 µM).
`CN1CCC[C@H]1c1cccnc1` has an inhibition of -6.17% (ADRA1A; ligand displacement; 50 µM).
`COc1cc(O)c2c(=O)c(OC)c(-c3ccccc3)oc2c1` has an inhibition of 3.04% (rep main protease; enzyme activity, inhibitor; 10 µM).
For `CN1C(=O)/C(=N\Nc2ncc(-c3cc4ccccc4oc3=O)s2)c2cc(Cl)ccc21`, the inhibition was 17.4% (MAL12; enzyme activity, inhibitor, absorbance; 25 µM).
The kinact/KI of `O=c1c(O)c(-c2ccc(O)cc2)oc2c(O)c(O)cc(O)c12` is reported as 20.3 M⁻¹ s⁻¹ (rep main protease; enzyme activity, inhibitor).
`COc1cc(O)c2c(=O)cc(-c3ccccc3)oc2c1` has an inhibition of 2.12% (rep main protease; enzyme activity, inhibitor; 10 µM).
`CCc1ccc(N2C(=O)/C(=C3/C(=O)N(C)c4ccc(Cl)cc43)NC2=S)cc1` has an inhibition of 14.6% (MAL12; enzyme activity, inhibitor, absorbance; 25 µM).
The remaining binding of `[2H]c1c([2H])c([C@]2([2H])CCCN2C(=O)C(C)(C)Oc2ccc3cn[nH]c3c2)c([2H])c([2H])c1C([2H])([2H])[2H]` is reported as 59% (Homeodomain-interacting protein kinase 4 (HIPK4, Homo sapiens, UniProt Q8NE63); binding, competition with immobilised ligand; 1 µM).
